This note sets out measurements from ChEMBL document CHEMBL4266022, “Azaphilone Derivatives from the Fungus Coniella fragariae Inhibit NF-κB Activation and Reduce Tumor Cell Migration” (J Nat Prod, 2018).

The source made the active and inactive calls. The rule behind the calls is not given here.

A short description of experiment [1]: Inhibition of NF-kappaB in human MDA-MB-231 cells assessed as reduction in TNFalpha-induced NF-kappaB activation incubated with compound for 20 mins followed by TNFalpha stimulation measured after 2 hrs by luminescence assay.
Experiment [2] concerns MDA-MB-231. Briefly: Inhibition of cell migration in human MDA-MB-231 cells at 10 uM after 24 hrs by wound-scratch assay. Format: functional. Conditions: MDA-MB-231, 24 h. The essentials:
(§1)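 MDA-MB-231 cells seeded at 50 000 cells/well; scratch made after 24 h with automated wound maker. Compounds added, wound imaged every 2 h over 24 h by live-cell imager; migration into wound quantified.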

The subject of experiment [3] is MDA-MB-231. Briefly: Cytotoxicity against human MDA-MB-231 cells assessed as decrease in cell viability after 24 hrs by cellTiter-Glo reagent based assay. Format: functional. Conditions: MDA-MB-231, 24 h. The essentials:
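MDA-MB-231 cells (RPMI, 15% FCS, 37 °C, 5% CO2) seeded at 5600 cells/well in 384-well plates, cultured overnight, then treated 24 h. Viability by CellTiter-Glo luminescence. Positive control 5 μM staurosporine; 1% DMSO set as 100% viability.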

The test system of experiment [4] is MDA-MB-231. Briefly: Inhibition of cell migration in human MDA-MB-231 cells at 5 uM after 24 hrs by wound-scratch assay. It is filed as functional. The essentials:
as §1

Experiment [5] deals with MDA-MB-231. Briefly: Anti-invasive activity in human MDA-MB-231 cells assessed as inhibition of cell invasion into surrounding extracellular matrix at 10 uM after 24 hrs. It is filed as functional. Conditions: MDA-MB-231, 24 h. In outline:
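Spheroids formed from 3000 MDA-MB-231 cells/well with 0.25% matrigel in ultralow-attachment plates (centrifuged 10 min, 1000 rpm, 4 °C), 72 h formation. Embedded in matrigel:collagen R (1:1), polymerized 1 h at 37 °C. Invasion into matrix imaged daily over 3 days, quantified by image analysis.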

Experiment [6] has as its system MDA-MB-231. Briefly: Cytotoxicity against human MDA-MB-231 cells assessed as decrease in cell viability at 5 uM after 24 hrs by cellTiter-Glo reagent based assay. Format: functional. In outline: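 MDA-MB-231 cells (RPMI, 15% FCS, 37 °C, 5% CO2) were seeded at 5600 cells/well, cultured overnight, then treated at 5 μM for 24 h. Viability was read by CellTiter-Glo luminescence and normalised to 1% DMSO as 100% viability.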
In general terms: Cellular ATP, detected with luciferase, serves as a proxy for viable cell number.

For `CCCCC/C=C/C(=O)C[C@H]1C2=COC(C)=CC2=C(C=O)C(=O)[C@]1(C)O`, the values for the IC50 (in experiment [1]; with MDA-MB-231 [3]) were 37.8 µM and 18.6 µM, respectively. In the experiment on MDA-MB-231 [2], this compound showed an inhibition at 10 µM of 78%.
With `CCCCC/C=C/C(=O)[C@H]1C(=O)O[C@@]2(C)C(=O)C(C=O)=C3C=C(C)OC=C3[C@H]12`, at 5 µM the inhibition with MDA-MB-231 [4] (MDA-MB-231, 24 h) was 60%. For the same compound, the inhibition at 10 µM came to 52% with MDA-MB-231 [5] and 98% in the experiment with MDA-MB-231 [2]. In addition, the figures for the concentration for half-maximal inhibition (IC50) (in experiment [1]; with MDA-MB-231 [3]) were 4.4 µM and 21.5 µM, respectively.
Turning to `CCCCC[C@H](O)CC(=O)C[C@H]1C2=COC(C)=CC2=C(C=O)C(=O)[C@]1(C)O`, the IC50 is 29.4 µM in experiment [1] and 79.3 µM with MDA-MB-231 [3]. The compound also yielded an inhibition at 10 µM in the experiment with MDA-MB-231 [2] of 83%.
`CCCCCCCC(=O)[C@H]1C(=O)O[C@@]2(C)C(=O)C(C=O)=C3C=C(C)OC=C3[C@H]12`: the IC50 was above 100 µM in experiment [1] and 19.6 µM with MDA-MB-231 [3].
As to `CCCCC[C@@H](O)CC(=O)C[C@H]1C2=COC(C)=CC2=C(C=O)C(=O)[C@]1(C)O`, the inhibition result in the experiment on MDA-MB-231 [4] was “inactive”. For the same compound, the IC50 in experiment [1] is 70.7 µM; in the experiment on MDA-MB-231 [3], above 100 µM.
As for `CCCCC[C@@H](CC(=O)C[C@H]1C2=COC(C)=CC2=C(C=O)C(=O)[C@]1(C)O)OC`, the inhibition result in the experiment with MDA-MB-231 [4] was “inactive”. The results for the 50% inhibitory concentration (IC50) (in experiment [1]; in the experiment with MDA-MB-231 [3]) were 11.3 µM and 21.6 µM, respectively.
In the case of `CN[C@@H]1C[C@H]2O[C@@](C)([C@@H]1OC)n1c3ccccc3c3c4c(c5c6ccccc6n2c5c31)C(=O)NC4` [STAUROSPORINE], the Activity in the experiment on MDA-MB-231 [6] is recorded as 10.9%.
For `CCCCCC(CC(=O)[C@H]1C(=O)O[C@@]2(C)C(=O)C(C=O)=C3C=C(C)OC=C3[C@H]12)OC` (some centres not stated), the 50% inhibitory concentration (IC50) is above 100 µM in experiment [1] and 21 µM with MDA-MB-231 [3].

Broadly, the IC50 is the concentration needed to halve the response being measured. For orientation: inhibition means the share of the control response that was lost under treatment.
